The source of these data is ChEMBL document CHEMBL3244283, “Synthesis and biological activity of potential antimetabolites” (1977).

The term inhibition denotes the change of the read-out against control, counted positive when it falls.

The structures appear in SMILES notation. In brackets after ≈: the same amount, converted by molar mass. Activity calls are given as the source filed them. The rule behind the calls is not given here.

The nature of assay [1]: Cytotoxicity against human NCI-[…] cells assessed as growth inhibition. Type of assay: functional. Put shortly: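 Run through the NCI routine preliminary in vitro cell-culture screen (9KB system) on human epidermoid carcinoma of the nasopharynx. ED50 is the concentration giving 50% growth inhibition relative to untreated controls.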
The subject of assay [2] is L1210. The assay is described as follows: Antitumor activity against mouse L1210 cells allografted in BDF1 mouse. Type of assay: functional, cell-based. Put shortly:
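Run through the NCI routine preliminary in vivo screen (2LE system). L1210 lymphoid leukemia was carried in BDF1 host mice.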

Assay [3] deals with Escherichia coli. As to the kind of experiment: Inhibition of Escherichia coli aspartate transcarbamylase assessed as interaction between aspartate and carbamyl phosphate at 66 mM relative to control. In outline: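 E. coli aspartate transcarbamylase (0.1 per ml) catalysed the reaction of 5 mM aspartate with 4 mM carbamyl phosphate. Test agent was present at 66 mM, and phosphate at the same concentration served as a comparison. Enzyme activity was read colorimetrically. Inhibition is expressed as a percentage relative to the uninhibited reaction.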

The test system of assay [4] is Escherichia coli. As to the kind of experiment: Irreversible inhibition of Escherichia coli aspartate transcarbamylase in absence of aspartate.
In assay [5] the test system is Escherichia coli. As to the kind of experiment: Irreversible inhibition of Escherichia coli aspartate transcarbamylase in presence of aspartate.

As to `NCCCCC(N)C(=O)CCl` (stereo not drawn), in assay [1], the ED50 was 2.7 µg/mL (≈ 15.1 µM). Besides, the outcome in assay [2] was inactive.

For `CC(C)CC(N)C(=O)CCl` (stereo not drawn), the ED50 in assay [1] was 7.6 µg/mL (≈ 46.4 µM). The result in assay [2] was inactive.

For the compound `O=C(CCl)NP(=O)([O-])[O-].[Li+].[Li+]`, the inhibition in assay [3] came to 60%. For the same compound, the ED50 in assay [1] was determined as 2.5 µg/mL. Also, the inhibition entry in assay [4] and in assay [5] was “inactive” in each case. In assay [2], the outcome was inactive.

Take `NC(Cc1ccccc1)C(=O)CCl` (stereo not drawn): in assay [1], the ED50 came to 4 µg/mL (≈ 20.2 µM). Further, the outcome in assay [2] was inactive.

On to `NC(Cc1ccc(O)cc1)C(=O)CCl` (stereo not drawn), for which the ED50 in assay [1] came out at 2.1 µg/mL (≈ 9.83 µM). The result in assay [2] was inactive.
